# Experimental data pooled from the literature.
# Each line is one published result; the experiments were not run side by side.
# Target: Mitogen-activated protein kinase 13 (MAPK13, Homo sapiens, UniProt O15264)
Compound,effect on,action,method,tested at,quantity,value
Cn1c2c(c3ccc(Cl)c(Cl)c31)C(C#N)C1(CCN(C(=O)OC(C)(C)C)CC1)NC2=O (racemic),thermal stability,,DSF,10 µM,ΔTm,-0.1 °C
CN(c1ncccc1CNc1nc(Nc2ccc3c(c2)CC(=O)N3)ncc1C(F)(F)F)S(C)(=O)=O,enzyme activity,inhibitor,,1 µM,inhibition,42.1%
N#CCCc1ccc2c(c1)-c1[nH]c3ccc([N+](=O)[O-])cc3c1CC(=O)N2,cell-free assay,,,0.5 µM,remaining signal,98.2%
CCCS(=O)(=O)Nc1ccc(F)c(C(=O)c2c[nH]c3ncc(-c4ccc(Cl)cc4)cc23)c1F,enzyme activity,inhibitor,,1 µM,inhibition,< 10%
COc1cc(/C=C/C(=O)CC(=O)/C=C/c2ccc(O)c(OC)c2)ccc1O,enzyme activity,inhibitor,,1 µM,activity vs control,105%
Nc1ncnc2occ(-c3ccc(NC(=O)Nc4cc(C(F)(F)F)ccc4F)cc3)c12,cell-free assay,inhibitor,,20 µM,remaining signal,0.4%
Cn1c2c(c3ccc(Cl)c(Cl)c31)C(C#N)C1(CCNCC1)NC2=O (racemic),thermal stability,,DSF,10 µM,ΔTm,0.5 °C
CCCOc1ccc([C@H]2[C@H](C(=O)O)[C@@H](c3ccc4c(c3)OCO4)CN2CC(=O)Nc2c(CC)cccc2CC)cc1,cell-free assay,,competition with immobilised ligand,1 µM,remaining binding,92%
Cn1c2c(c3ccc(Cl)c(Cl)c31)C(C#N)C1(CCCC1)NC2=O (centres unmarked),thermal stability,,DSF,10 µM,ΔTm,-0.1 °C
O=C1NC(=O)c2cc(Nc3ccc(F)cc3)c(Nc3ccc(F)cc3)cc21,cell-free assay,,,0.5 µM,remaining signal,99.4%
CCC(=O)N[C@@H]1CC[C@H](C(=O)N(C)c2ccc(-c3nc4ccccc4o3)cc2)C1,cell-free assay,,competition with immobilised ligand,1 µM,remaining binding,100%
COc1cc(Nc2cnc(C#N)c(O[C@H](C)CN(C)C)n2)ncc1-c1cnn(C)c1,enzyme activity,inhibitor,radiometric,10 µM,remaining activity,73%
CN(c1ccnc(CNc2nc(Nc3ccc4c(c3)CC(=O)N4)ncc2C(F)(F)F)n1)S(C)(=O)=O,cell-free assay,,competition with immobilised ligand,1 µM,remaining binding,100%
CC(C)(C)c1nc(-c2cccc(NS(=O)(=O)c3c(F)cccc3F)c2F)c(-c2ccnc(N)n2)s1,enzyme activity,inhibitor,radiometric,1 µM,remaining activity,85%
Nc1cnc(N2CCc3cc(S(=O)(=O)Nc4c(F)cc(Cl)cc4F)cc(N4CCCC4=O)c32)nc1,cell-free assay,,competition with immobilised ligand,1 µM,remaining binding,100%
CCN(CC)CCNC(=O)c1c(C)[nH]c(/C=C2\C(=O)Nc3ccc(F)cc32)c1C,enzyme activity,inhibitor,,0.3 µM,inhibition,-17%
Cc1c(NC(=O)c2cc(C(N)=O)nc3cc(F)ccc23)c(C(F)(F)F)nn1Cc1ccc(C#N)cc1,cell-free assay,,competition with immobilised ligand,1 µM,remaining binding,70%
CC(C)(C)C(=O)c1sc(NC2CCCCC2)nc1N,enzyme activity,inhibitor,,10 µM,remaining activity,102%
O=C(O)c1cc(-c2ccc(C3CCNCC3)cc2)c2ccc(-c3ccc(C(F)(F)F)cc3)cc2c1,cell-free assay,,competition with immobilised ligand,1 µM,remaining binding,97%
Cc1sc(C(=O)NC2COC2)cc1-n1cc(NC(=O)Nc2c(F)cccc2Cl)cn1,enzyme activity,inhibitor,,10 µM,remaining activity,89.2%
